For one test, the system named is NCI-H322M. Nature of the test: Growth of human NCI-H322M cells assessed as cell growth at 10 uM after 48 hrs by MTT assay.
A further test deals with M14. Briefly: Growth inhibition of human M14 cells assessed as cell growth at 10 uM after 48 hrs by MTT assay; values are per cent of control. The conditions noted are these: M14, 48 h.
Another test deals with CAKI-1. Nature of the test: Growth inhibition of human Caki1 cells assessed as cell growth at 10 uM after 48 hrs by MTT assay; values are per cent of control. The conditions noted are these: CAKI-1, 48 h. A general note: Tetrazolium dyes change colour on reduction, which living cells bring about.
A further test concerns Malme-3M. Briefly: Growth inhibition of human MALME-3M cells assessed as cell growth at 10 uM after 48 hrs by MTT assay; values are per cent of control.
For the next test, the system named is KM12. Nature of the test: Growth inhibition of human KM12 cells assessed as cell growth at 10 uM after 48 hrs by MTT assay; values are per cent of control. The conditions noted are these: KM12, 48 h.
A further test deals with EKVX. Briefly: Growth inhibition of human EKVX cells assessed as cell growth at 10 uM after 48 hrs by MTT assay; values are per cent of control.
The next test deals with OVCAR-3. Nature of the test: Growth inhibition of human OVCAR3 cells assessed as cell growth at 10 uM after 48 hrs by MTT assay; values are per cent of control. Conditions: OVCAR-3, 48 h.
In the next test the test system is RPMI-8226. Nature of the test: Growth inhibition of human RPMI8226 cells assessed as cell growth at 10 uM after 48 hrs by MTT assay; values are per cent of control. The conditions noted are these: RPMI-8226, 48 h.
The next test concerns OVCAR-4. Nature of the test: Growth of human OVCAR4 cells assessed as cell growth at 10 uM after 48 hrs by MTT assay. The conditions noted are these: OVCAR-4, 48 h.
The test system of the next test is DU-145. Nature of the test: Growth inhibition of human DU145 cells assessed as cell growth at 10 uM after 48 hrs by MTT assay; values are per cent of control. Conditions: DU-145, 48 h.
For another test, the system named is SF-539. Briefly: Growth inhibition of human SF539 cells assessed as cell growth at 10 uM after 48 hrs by MTT assay; values are per cent of control. The conditions noted are these: SF-539, 48 h.
The subject of a further test is HeLa. Briefly: Cytotoxicity against human HeLa cells assessed as cell death after 48 hrs.
In a further test the test system is HCC 2998. Nature of the test: Growth inhibition of human HCC2998 cells assessed as cell growth at 10 uM after 48 hrs by MTT assay; values are per cent of control. Conditions: HCC 2998, 48 h.
Another test deals with SR. Briefly: Growth inhibition of human SR cells assessed as cell growth at 10 uM after 48 hrs by MTT assay; values are per cent of control.
In the next test the test system is OVCAR-8. Nature of the test: Growth inhibition of human OVCAR8 cells assessed as cell growth at 10 uM after 48 hrs by MTT assay; values are per cent of control. Conditions: OVCAR-8, 48 h.
For another test, the system named is NCI-H522. Nature of the test: Growth inhibition of human NCI-H522 cells assessed as cell growth at 10 uM after 48 hrs by MTT assay; values are per cent of control. Conditions: NCI-H522, 48 h.
The target of test [1] is T1, NAD-dependent protein deacetylase sirtuin-1 (Homo sapiens) (UniProt Q96EB6).
T1 sequence (whole entry): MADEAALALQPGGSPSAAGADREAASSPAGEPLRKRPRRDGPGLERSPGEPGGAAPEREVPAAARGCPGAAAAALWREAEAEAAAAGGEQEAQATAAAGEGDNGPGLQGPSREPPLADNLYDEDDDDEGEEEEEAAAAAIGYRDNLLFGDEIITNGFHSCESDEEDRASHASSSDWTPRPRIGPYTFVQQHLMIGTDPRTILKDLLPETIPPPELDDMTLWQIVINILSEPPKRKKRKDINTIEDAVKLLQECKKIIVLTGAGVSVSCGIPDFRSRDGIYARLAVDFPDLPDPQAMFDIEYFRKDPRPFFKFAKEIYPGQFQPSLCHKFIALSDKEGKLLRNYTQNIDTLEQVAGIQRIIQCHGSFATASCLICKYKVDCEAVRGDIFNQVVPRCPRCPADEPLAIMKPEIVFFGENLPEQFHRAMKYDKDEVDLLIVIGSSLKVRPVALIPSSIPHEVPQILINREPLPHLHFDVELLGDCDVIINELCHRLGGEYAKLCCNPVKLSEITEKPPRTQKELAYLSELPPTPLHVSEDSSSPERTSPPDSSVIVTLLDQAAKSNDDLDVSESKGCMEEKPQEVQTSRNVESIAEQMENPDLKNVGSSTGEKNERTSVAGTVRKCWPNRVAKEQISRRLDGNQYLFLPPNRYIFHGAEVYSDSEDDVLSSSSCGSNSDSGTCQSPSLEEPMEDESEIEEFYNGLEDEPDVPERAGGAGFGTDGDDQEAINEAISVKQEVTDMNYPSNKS
Briefly: Inhibition of human SIRT1 assessed as enzyme activity using Fluor-de-Lys as substrate at 100 uM by fluorometry. Put shortly: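 Commercial Fluor-de-Lys kit, substrate human p53 379–382 peptide (Arg-His-Lys-Lys(Ac)). Human Sirt1 or Sirt2 was incubated with substrate, NAD+ and compound at 1 mM, also tested at 100 µM. Fluorescence scales with Lys382 deacetylation. Activity is expressed relative to control, mean ± S.E.M. of 3–4 replicates.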

In the next test the test system is NCI-H460. Nature of the test: Growth inhibition of human NCI-H460 cells assessed as cell growth at 10 uM after 48 hrs by MTT assay; values are per cent of control. The conditions noted are these: NCI-H460, 48 h.
The subject of a further test is SF-295. Nature of the test: Growth inhibition of human SF295 cells assessed as cell growth at 10 uM after 48 hrs by MTT assay; values are per cent of control. The conditions noted are these: SF-295, 48 h.
In another test the test system is TK-10. Nature of the test: Growth inhibition of human TK10 cells assessed as cell growth at 10 uM after 48 hrs by MTT assay; values are per cent of control. Conditions: TK-10, 48 h.
The subject of the next test is OVCAR-5. Nature of the test: Growth inhibition of human OVCAR5 cells assessed as cell growth at 10 uM after 48 hrs by MTT assay; values are per cent of control. The conditions noted are these: OVCAR-5, 48 h.
The next test deals with MDA-MB-468. Nature of the test: Growth of human MDA-MB-468 cells assessed as cell growth at 10 uM after 48 hrs by MTT assay. Conditions: MDA-MB-468, 48 h.

Results on one compound are retold here after ChEMBL document CHEMBL2062496, “Identification of a sirtuin 3 inhibitor that displays selectivity over sirtuin 1 and 2” (Eur J Med Chem, 2012).

Calls of active or inactive are those of the source. No cut-off for these calls is given here.

Usually IC50 stands for the midpoint of a concentration-inhibition curve.

`c1cncc(-c2cnn[nH]2)c1`: the growth, % of control at 10 µM in the test on NCI-H322M was 104%; with M14 it was 72.5%; in the test on CAKI-1, 95.1%; with Malme-3M, 99%; in the test with KM12, 116%; in the test on EKVX it was 76.4%. The growth, % of control at 10 µM in the test with OVCAR-3 stood at 89.5%; in the test on RPMI-8226, 66.9%; in the test with OVCAR-4, 47.4%; in the test on DU-145 it was 96.3%; with SF-539 it was 106%; with HCC 2998, 77.3%. Moreover, the growth, % of control at 10 µM came out at 97.3% in the test with SR; 49.8% in the test with OVCAR-8; 101% with NCI-H522; 115% with NCI-H460; 107% in the test with SF-295; 103% in the test with TK-10. Also, the growth, % of control at 10 µM in the test on OVCAR-5 worked out at 100%; with MDA-MB-468 it was 104%. The IC50 in the test on HeLa was 4.7 µM. Further, the inhibition entry in test [1] is “inactive”.
